Data set [1] concerns TMD8. In words: Antiproliferative activity against human TMD8 cells after 72 hrs by MTT assay. Type of data set: functional, cell-based. To be noted: TMD8, 72 h. The essentials:
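Cells grown in RPMI-1640 with FBS at 37 °C, 5% CO2. Seeded and grown 2 h, then treated with various concentrations in PBS solution, each in triplicate, and cultured a further 72 h. Viability read by MTT. IC50 from the Logit method, given as mean ± SD of three independent determinations.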
(In general: Tetrazolium assays rely on reduction of a dye to a coloured formazan, in cell work by metabolically active cells.)

The nature of data set [2]: Drug metabolism in mouse liver microsomes assessed as N-((S)-4-amino-6-methylene-5-(4-phenoxyphenyl)-7,8-dihydro-6H-pyrimido[5,4-b]pyrrolizin-7-yl)-2,3-dihydroxypropanamide formation after 3 hrs. It is filed as ADME, microsome. (Liver microsomes are vesicles of endoplasmic reticulum, rich in cytochrome P450 enzymes.)
In data set [3] the test system is TMD8. In words: Cell cycle arrest in human TMD8 cells assessed as accumulation at S phase at 10 nM after 48 hrs by propidium iodide staining-based flow cytometric method (reference value: 34.15%). Type of data set: functional.
The subject of data set [4] is TMD8. In words: Induction of apoptosis in human TMD8 cells assessed as late apoptotic cells at 1000 nM after 72 hrs by Annexin-FITC/propidium iodide staining-based flow cytometric method (reference value: 3.2%). Type of data set: functional. (Flow cytometry measures light scatter and fluorescence of single cells or particles in a stream.)
The nature of data set [5]: Drug metabolism in human liver microsomes assessed as (S)-N-(4-amino-5-(4-hydroxyphenyl)-6-methylene-7,8-dihydro-6H-pyrimido[5,4-b]pyrrolizin-7-yl)acrylamide formation after 3 hrs. Type of data set: ADME, microsome.
Data set [6] in a line: Drug metabolism in rat liver microsomes assessed as (S,E)-N-(4-amino-6-methylene-5-(4-phenoxyphenyl)-7,8-dihydro-6H-pyrimido[5,4-b]pyrrolizin-7-yl)-3-hydroxyacrylamide formation after 3 hrs. Type of data set: ADME, microsome.
Data set [7] has as its target Tyrosine-protein kinase Blk (Homo sapiens, UniProt P51451). In words: Inhibition of recombinant human BLK using Poly(Glu, Tyr) 4:1 as substrate after 1 hr by ELISA. The essentials:
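Purchased active kinase incubated with compound on wells precoated with 20 µg/mL poly(Glu,Tyr) 4:1, in 50 mM HEPES pH 7.4, 20 mM MgCl2, 0.1 mM MnCl2, 0.2 mM Na3VO4, 1 mM DTT, 5 µM ATP, 37 °C, 1 h. Phosphotyrosine detected with PY99 antibody, HRP secondary, OPD, A492. IC50 as mean of duplicates.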

Data set [8] can be described thus: Drug metabolism in mouse liver microsomes assessed as (S,E)-N-(4-amino-6-methylene-5-(4-phenoxyphenyl)-7,8-dihydro-6H-pyrimido[5,4-b]pyrrolizin-7-yl)-3-hydroxyacrylamide formation after 3 hrs. It is filed as ADME, microsome.
Data set [9] relates to Mus musculus. The data set can be described thus: In vivo inhibition of BTK in human TMD8 cells xenografted in CB17 SCID nude mouse assessed as decrease in PLCgamma2 phosphorylation at Y759 at 15 mg/kg, […] by Western blot method. Type of data set: functional, organism-based.
Data set [10] relates to TMD8. In words: Cell cycle arrest in human TMD8 cells assessed as accumulation at G1 phase after 48 hrs by propidium iodide staining-based flow cytometric method. It is filed as functional.
Data set [11] concerns the target Receptor tyrosine-protein kinase erbB-2 (Homo sapiens, UniProt P04626). In words: Inhibition of recombinant human ErbB2 using Poly(Glu, Tyr) 4:1 as substrate after 1 hr by ELISA. The essentials: (§1)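 Kinase activity was measured by ELISA on wells precoated with 20 µg/mL poly(Glu,Tyr) 4:1. Enzyme was incubated with compound in 50 mM HEPES pH 7.4, 20 mM MgCl2, 0.1 mM MnCl2, 0.2 mM Na3VO4, 1 mM DTT with 5 µM ATP at 37 °C for 1 h. Phosphotyrosine was detected with PY99 antibody, HRP secondary and OPD, read at A492. IC50 is the mean of duplicates.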

In data set [12] the test system is Rattus norvegicus. In words: Volume of distribution at steady state in rat at 1 mg/kg, iv. Type of data set: ADME, organism-based. To be noted: in vivo. The essentials: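 Rats were given compound at 1 mg/kg iv or 3 mg/kg po. Vehicle was DMSO, Tween 80 and normal saline. Values are the average of three determinations.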
The subject of data set [13] is TMD8. The data set can be described thus: Cell cycle arrest in human TMD8 cells assessed as accumulation at G1 phase at 1 nM after 48 hrs by propidium iodide staining-based flow cytometric method (reference value: 51.33%). Type of data set: functional.
Data set [14] deals with Tyrosine-protein kinase BTK (Homo sapiens, UniProt Q06187). Conditions: TMD8, 1 to 100 nM.
Sequence of Tyrosine-protein kinase BTK (Q06187 whole entry): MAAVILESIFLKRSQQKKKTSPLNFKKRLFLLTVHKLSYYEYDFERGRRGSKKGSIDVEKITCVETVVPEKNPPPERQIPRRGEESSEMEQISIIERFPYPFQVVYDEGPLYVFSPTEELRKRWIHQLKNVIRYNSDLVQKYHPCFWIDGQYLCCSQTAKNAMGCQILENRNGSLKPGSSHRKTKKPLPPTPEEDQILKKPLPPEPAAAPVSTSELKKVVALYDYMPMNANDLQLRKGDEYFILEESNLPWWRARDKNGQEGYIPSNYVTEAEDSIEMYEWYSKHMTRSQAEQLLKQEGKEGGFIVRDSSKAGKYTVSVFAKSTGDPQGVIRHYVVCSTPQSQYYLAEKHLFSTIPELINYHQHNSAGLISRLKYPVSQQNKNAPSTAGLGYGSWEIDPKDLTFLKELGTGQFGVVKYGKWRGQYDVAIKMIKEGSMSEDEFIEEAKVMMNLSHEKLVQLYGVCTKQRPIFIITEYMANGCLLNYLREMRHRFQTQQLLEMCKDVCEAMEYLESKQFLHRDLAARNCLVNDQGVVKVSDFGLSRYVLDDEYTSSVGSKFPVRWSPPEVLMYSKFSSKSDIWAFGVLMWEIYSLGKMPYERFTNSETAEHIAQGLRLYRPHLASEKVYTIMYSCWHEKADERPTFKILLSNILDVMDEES
Data set [15] deals with TMD8. The data set can be described thus: Induction of apoptosis in human TMD8 cells assessed as early apoptotic cells at 100 nM after 72 hrs by Annexin-FITC/propidium iodide staining-based flow cytometric method (reference value: 7.98%). It is filed as functional.
Data set [16] deals with TMD8. The data set can be described thus: Antiproliferative activity against human TMD8 cells xenografted in CB17 SCID nude mouse assessed as decrease in Ki-67 expression at 15 mg/kg, […] by […] immunohistochemical analysis. It is filed as functional, organism-based.
Data set [17] in a line: Drug metabolism in rat liver microsomes assessed as (S)-N-(4-amino-5-(4-hydroxyphenyl)-6-methylene-7,8-dihydro-6H-pyrimido[5,4-b]pyrrolizin-7-yl)acrylamide formation after 3 hrs. Type of data set: ADME, microsome.
Data set [18] concerns TMD8. In words: Cell cycle arrest in human TMD8 cells assessed as accumulation at G2 phase at 100 nM after 48 hrs by propidium iodide staining-based flow cytometric method (reference value: 14.53%). It is filed as functional.
Data set [19] concerns Rattus norvegicus. In words: Half life in rat at 1 mg/kg, iv. Type of data set: ADME, organism-based. Conditions: in vivo. The gist of the method: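 Rats given 1 mg/kg intravenously; vehicle DMSO, Tween 80, normal saline; values are the average of three determinations.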
Data set [20] concerns the target T1, Tyrosine-protein kinase TXK (Homo sapiens, UniProt P42681).
T1 sequence (P42681 whole entry): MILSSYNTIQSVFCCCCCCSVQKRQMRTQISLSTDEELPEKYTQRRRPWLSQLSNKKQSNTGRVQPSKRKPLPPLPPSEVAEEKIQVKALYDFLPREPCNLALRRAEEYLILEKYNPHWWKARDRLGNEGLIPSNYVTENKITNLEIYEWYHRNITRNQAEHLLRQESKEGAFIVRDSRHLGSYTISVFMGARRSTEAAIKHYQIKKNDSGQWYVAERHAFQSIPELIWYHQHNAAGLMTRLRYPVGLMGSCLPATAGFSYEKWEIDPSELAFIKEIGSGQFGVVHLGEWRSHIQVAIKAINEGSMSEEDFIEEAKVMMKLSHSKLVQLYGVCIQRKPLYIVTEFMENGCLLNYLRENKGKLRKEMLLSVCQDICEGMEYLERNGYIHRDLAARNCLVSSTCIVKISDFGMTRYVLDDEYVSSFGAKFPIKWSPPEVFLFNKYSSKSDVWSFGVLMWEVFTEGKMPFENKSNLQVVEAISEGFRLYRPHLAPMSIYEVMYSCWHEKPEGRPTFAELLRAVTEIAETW
In words: Inhibition of recombinant human TXK using Poly(Glu, Tyr) 4:1 as substrate after 1 hr by ELISA. The gist of the method: as §1

In data set [21] the test system is Mus musculus. In words: Toxicity in CB17 SCID nude mouse xenografted with human TMD8 cells assessed as change in body weight at 5 mg/kg, po qd administered for 13 consecutive days measured during compound dosing. It is filed as organism-based. To be noted: in vivo. The essentials: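 Female CB-17 SCID mice, 4-5 weeks old, were inoculated subcutaneously in the right axilla with about 2×10^6 TMD8 cells. At ~100-200 mm³ they were randomized (n = 6/group) and dosed orally once daily: vehicle for 13 days, 5 mg/kg/day for 13 days, 15 mg/kg/day for 17 days.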

The nature of data set [22]: Drug metabolism in mouse liver microsomes assessed as (S)-4-(4-(4,7-diamino-6-methylene-7,8-dihydro-6H-pyrimido[5,4-b]pyrrolizin-5-yl)phenoxy)phenol formation after 3 hrs. Type of data set: ADME, microsome.

The source made the active and inactive calls. The calls are words filed in the database; no cut-off is given here.

As a reminder, the IC50 is the midpoint of a concentration-inhibition curve. For orientation: Vdss means a proportionality between amount in the body and measured concentration, not a real space. Low values mean confinement near the circulation, high ones extensive tissue distribution.

Sequence of Receptor tyrosine-protein kinase erbB-2 (P04626 whole entry): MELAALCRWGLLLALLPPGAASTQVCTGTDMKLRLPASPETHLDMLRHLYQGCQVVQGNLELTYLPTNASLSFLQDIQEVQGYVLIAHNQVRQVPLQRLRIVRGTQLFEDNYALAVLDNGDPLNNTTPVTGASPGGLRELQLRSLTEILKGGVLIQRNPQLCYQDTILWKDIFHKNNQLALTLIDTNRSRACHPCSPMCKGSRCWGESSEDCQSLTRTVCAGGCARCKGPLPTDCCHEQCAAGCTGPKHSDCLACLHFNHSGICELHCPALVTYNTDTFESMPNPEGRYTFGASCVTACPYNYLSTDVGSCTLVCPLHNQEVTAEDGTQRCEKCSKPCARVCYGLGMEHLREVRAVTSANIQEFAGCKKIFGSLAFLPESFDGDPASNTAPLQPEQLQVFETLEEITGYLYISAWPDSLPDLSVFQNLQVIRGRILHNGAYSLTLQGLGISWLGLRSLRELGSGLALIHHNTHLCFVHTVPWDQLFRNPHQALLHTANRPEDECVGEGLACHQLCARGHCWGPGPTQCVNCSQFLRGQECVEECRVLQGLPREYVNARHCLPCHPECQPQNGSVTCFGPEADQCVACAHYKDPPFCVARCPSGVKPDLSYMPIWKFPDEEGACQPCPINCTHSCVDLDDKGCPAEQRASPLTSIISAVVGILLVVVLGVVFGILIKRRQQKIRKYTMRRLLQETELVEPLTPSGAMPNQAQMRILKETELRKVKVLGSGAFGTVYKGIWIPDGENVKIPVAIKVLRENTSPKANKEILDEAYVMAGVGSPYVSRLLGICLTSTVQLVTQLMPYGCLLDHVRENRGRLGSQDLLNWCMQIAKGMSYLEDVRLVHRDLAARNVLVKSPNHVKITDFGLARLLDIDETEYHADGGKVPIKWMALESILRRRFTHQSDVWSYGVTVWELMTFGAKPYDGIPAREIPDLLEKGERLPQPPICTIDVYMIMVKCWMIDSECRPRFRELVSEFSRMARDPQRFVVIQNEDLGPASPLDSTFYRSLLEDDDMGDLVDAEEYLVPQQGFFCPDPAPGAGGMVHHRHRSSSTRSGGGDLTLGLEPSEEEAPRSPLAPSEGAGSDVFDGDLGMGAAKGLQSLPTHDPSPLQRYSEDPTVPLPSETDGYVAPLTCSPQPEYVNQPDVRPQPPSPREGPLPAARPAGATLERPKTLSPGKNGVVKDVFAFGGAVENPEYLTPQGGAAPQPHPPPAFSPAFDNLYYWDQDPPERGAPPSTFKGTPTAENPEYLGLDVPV
Sequence of Tyrosine-protein kinase Blk (P51451 whole entry): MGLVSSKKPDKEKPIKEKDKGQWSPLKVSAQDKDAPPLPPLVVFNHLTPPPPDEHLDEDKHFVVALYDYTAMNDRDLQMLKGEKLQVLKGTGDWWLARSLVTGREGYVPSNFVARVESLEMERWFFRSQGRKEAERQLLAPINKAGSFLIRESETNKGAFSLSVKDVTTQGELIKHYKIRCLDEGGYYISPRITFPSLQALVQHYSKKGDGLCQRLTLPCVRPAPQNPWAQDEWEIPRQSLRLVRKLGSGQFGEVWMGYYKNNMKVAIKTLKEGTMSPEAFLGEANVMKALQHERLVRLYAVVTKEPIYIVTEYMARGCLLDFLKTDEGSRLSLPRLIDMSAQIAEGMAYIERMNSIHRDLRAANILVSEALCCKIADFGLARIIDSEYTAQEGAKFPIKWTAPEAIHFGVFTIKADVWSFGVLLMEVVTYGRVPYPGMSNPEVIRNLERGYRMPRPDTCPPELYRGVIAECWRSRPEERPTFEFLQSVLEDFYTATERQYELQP

In the case of `C=CC(=O)N[C@@H]1Cn2c(c(-c3ccc(Oc4ccccc4)cc3)c3c(N)ncnc32)C1=C`, the IC50 in the data set on TMD8 [1] is 16 nM; in [7] it was 0.2 nM; in data set [11], 23.2 nM; in data set [20], 2.5 nM. Also, the Drug metabolism entry in data set [2], in [5], in [6], in data set [8], in data set [17] and in data set [22] was “Metabolite_Detected” each time. Moreover, the Activity in the data set on TMD8 [3] was 12.56%; in the data set with TMD8 [4] it was 27.9%; in the data set on TMD8 [10] it was “Dose-dependent effect”; in the data set on TMD8 [13], 57.41%; in the data set with TMD8 [15] it was 34.5%; in the data set with TMD8 [18], 10.04%. Further, in the data set on Mus musculus [21], the Activity result was “Non-Toxic”. The inhibition entry (in the data set with Mus musculus [9]; in data set [14]) was “Active” each time. Also, the distribution volume (Vdss) in the data set on Rattus norvegicus [12] amounted to 1.3 L/kg. In addition, in the data set on TMD8 [16], the outcome was Active. Further, in the data set on Rattus norvegicus [19], the t1/2 is 34.2 min.

These data come from ChEMBL document CHEMBL4184325, “Discovery of 4,7-Diamino-5-(4-phenoxyphenyl)-6-methylene-pyrimido[5,4- b]pyrrolizines as Novel Bruton's Tyrosine Kinase Inhibitors” (J Med Chem, 2018).
